Experiments:
Coagulation factor X [1] = target: T1, Coagulation factor X (Homo sapiens, UniProt P00742); assay: Inhibition of human factor 10A using chromogenic substrate S2222 by absorbance measurement at 405 nm
Mus musculus [2] = assay: Anticoagulant activity in mouse assessed as prothrombin time at 100 mg/kg, po measured after 0.5 hrs by coagulometric analysis relative to control; type: functional, ICR
[3] = Intrinsic clearance in CD1 mouse liver microsomes assessed as compound remaining at 0.2 uM after 30 mins; type: ADME, Microsome
Mus musculus [4] = assay: Anticoagulant activity in mouse assessed as prothrombin time at 100 mg/kg, po measured after 2 hrs by coagulometric analysis relative to control; type: functional, ICR
Plasma [5] = assay: Anticoagulant activity in mouse plasma assessed as concentration required to double the clotting time by coagulometric analysis; type: functional
Outline: (§1)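 Citrated blood was spun at 3000 rpm for 10 min to give platelet-poor plasma, stored at −40 °C. Prothrombin time was read on a coagulometer at 37 °C with thromboplastin and compared with a distilled-water control. CT2 (concentration doubling clotting time) was estimated from each concentration–response curve. Each measurement was done three times and reported as the mean.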

[6] = Effective permeability of the compound after 2 hrs by PAMPA at pH 6.5; type: ADME; details: read-out: Peff
Outline: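 Compound from a 10 mM DMSO stock was diluted to a final concentration of about 50 μM in buffer containing 10% DMSO. Donor was pH 6.5 and acceptor pH 7.4, separated by a filter coated with 20% lecithin in dodecane. Plates were incubated 2 h at 25 °C in saturated humidity. Both compartments were quantified by UV at 270–400 nm against standards, with mass balance, to give Pe (n = 2).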

Rattus norvegicus [7] = assay: Tmax in F344/DuCrlCrlj rat at 100 mg/kg, po assessed as 3-[(4-methoxybenzoyl)amino]-2-{[4-(4-methyl-1,4-diazepan- 1-yl)benzoyl]amino}phenyl beta-D-glucopyranosiduronic acid level after 24 hrs by LC-MS/MS analysis; type: ADME, organism-based; design: dose 100 mg/kg, route oral; details: in vivo
Outline: (§2)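 Male F344/DuCrlCrlj rats, 6 weeks old and nonfasted, received a single oral dose of 100 mg/kg as the monomaleate salt suspended in 0.5% methylcellulose, dose given as free form. Three rats per time point were bled at 0.5, 1, 2, 4, 8 and 24 h. Plasma was deproteinized with acetonitrile containing internal standards, and parent and glucuronide were measured by LC-MS/MS.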

Rattus norvegicus [8] = assay: Cmax in F344/DuCrlCrlj rat at 100 mg/kg, po assessed as 3-[(4-methoxybenzoyl)amino]-2-{[4-(4-methyl-1,4-diazepan- 1-yl)benzoyl]amino}phenyl beta-D-glucopyranosiduronic acid level after 24 hrs by LC-MS/MS analysis; type: ADME, organism-based; design: dose 100 mg/kg, route oral; details: in vivo
Outline: as §2

Trypsin = Trypsin (Homo sapiens, UniProt P07477+P07478+P35030); assay: Inhibition of human trypsin using chromogenic substrate S2222 by dixon plot analysis plot; type: protein assay
Outline: (§3)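 Human enzymes were used at final concentrations of 4.2 mU/mL FXa, 0.20 U/mL thrombin, 1.0 U/mL trypsin and 1.7 mU/mL plasma kallikrein. Substrates were S-2222 (FXa, trypsin), S-2238 (thrombin) and S-2302 (kallikrein). Reactions were started by adding enzyme, and hydrolysis was followed at 405 nm at 37 °C. Mode of inhibition came from Lineweaver–Burk plots and Ki from Dixon plots at several substrate concentrations. Values are means of four determinations.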

Rattus norvegicus [9] = assay: AUC (0 to 24 hrs) in F344/DuCrlCrlj rat at 100 mg/kg, po assessed as 3-[(4-methoxybenzoyl)amino]-2-{[4-(4-methyl-1,4-diazepan- 1-yl)benzoyl]amino}phenyl beta-D-glucopyranosiduronic acid level after 24 hrs by LC-MS/MS analysis; type: ADME, organism-based, Plasma; design: time < 24 hr, dose 100 mg/kg, route oral; details: in vivo
Outline: as §2

Prothrombin = Prothrombin (Homo sapiens, UniProt P00734); assay: Inhibition of human thrombin using chromogenic substrate S2238 by dixon plot analysis
Outline: as §3

Plasma [10] = assay: Anticoagulant activity in human plasma assessed as concentration required to double the clotting time by coagulometric analysis; type: functional
Outline: as §1

Plasma kallikrein = Plasma kallikrein (Homo sapiens, UniProt P03952); assay: Inhibition of human plasma kallikrein using chromogenic substrate S2302 by dixon plot analysis
Outline: as §3

Coagulation factor X [11] = target: T1, Coagulation factor X; assay: Inhibition of human factor 10A using chromogenic substrate S2222 by dixon plot analysis
Outline: as §3

[12] = Cmax in F344/DuCrlCrlj rat at 100 mg/kg, po; type: ADME, organism-based; design: dose 100 mg/kg, route oral; details: in vivo
Outline: as §2

[13] = AUC (0 to 24 hrs) in F344/DuCrlCrlj rat at 100 mg/kg, po; type: ADME, organism-based; design: time < 24 hr, dose 100 mg/kg, route oral; details: plasma
Outline: as §2

[14] = Tmax in F344/DuCrlCrlj rat at 100 mg/kg, po; type: ADME, organism-based; design: dose 100 mg/kg, route oral; details: in vivo
Outline: as §2

T1 sequence (P00742 41-179 limits assumed): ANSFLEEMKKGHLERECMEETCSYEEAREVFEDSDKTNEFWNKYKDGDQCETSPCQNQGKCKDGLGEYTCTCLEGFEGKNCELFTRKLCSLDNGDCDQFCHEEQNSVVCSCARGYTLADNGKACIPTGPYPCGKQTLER
T1 sequence (P00742 235-488 limits assumed): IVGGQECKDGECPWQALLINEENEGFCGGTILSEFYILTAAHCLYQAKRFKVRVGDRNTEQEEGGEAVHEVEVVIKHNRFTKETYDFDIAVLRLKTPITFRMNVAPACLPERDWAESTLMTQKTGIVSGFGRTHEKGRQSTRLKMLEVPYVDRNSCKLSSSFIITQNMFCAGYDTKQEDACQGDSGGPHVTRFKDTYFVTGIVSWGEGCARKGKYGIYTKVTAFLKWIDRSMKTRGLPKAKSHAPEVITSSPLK
Chain of Plasma kallikrein (P03952 20-390 limits assumed): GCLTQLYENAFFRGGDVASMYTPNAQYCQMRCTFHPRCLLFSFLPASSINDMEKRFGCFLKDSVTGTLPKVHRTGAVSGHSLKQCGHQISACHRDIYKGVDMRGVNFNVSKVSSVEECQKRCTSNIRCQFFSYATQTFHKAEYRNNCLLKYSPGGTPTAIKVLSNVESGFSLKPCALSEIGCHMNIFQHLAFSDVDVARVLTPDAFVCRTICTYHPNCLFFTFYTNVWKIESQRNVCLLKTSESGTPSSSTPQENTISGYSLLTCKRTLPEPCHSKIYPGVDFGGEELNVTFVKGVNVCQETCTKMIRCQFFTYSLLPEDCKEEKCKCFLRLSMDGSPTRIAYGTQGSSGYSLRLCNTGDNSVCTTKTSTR
Chain of Plasma kallikrein (P03952 391-638 limits assumed): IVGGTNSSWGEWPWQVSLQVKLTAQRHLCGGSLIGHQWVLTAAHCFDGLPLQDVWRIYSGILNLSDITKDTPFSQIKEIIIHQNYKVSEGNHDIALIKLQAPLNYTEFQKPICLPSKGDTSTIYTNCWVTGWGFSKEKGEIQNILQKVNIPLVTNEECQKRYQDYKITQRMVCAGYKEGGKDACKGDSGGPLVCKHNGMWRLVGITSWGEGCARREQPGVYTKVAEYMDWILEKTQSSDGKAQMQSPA

| SMILES | IC50 (Coagulation factor X [1]) [nM] | fold change (FC) (Mus musculus [2]) | fold change (FC) (Mus musculus [4]) | CD (Plasma [5]) [µM] | other results |
| --- | --- | --- | --- | --- | --- |
| COc1ccc(C(=O)Nc2ccccc2NC(=O)c2ccc(OC)cc2)cc1 | 4220 | – | – | – | – |
| COc1ccc(C(=O)Nc2ccc(OC)cc2NC(=O)c2ccc(OC)cc2)cc1 | 6220 | – | – | – | – |
| COc1ccc(C(=O)Nc2ccccc2NC(=O)c2ccc(N3CCCN(C)CC3)cc2)cc1 | 103 | 1.38 | 1.39 | 2.8 | CLint scaled at 0.2 µM [3]: 2050 mL/min/kg; Papp at 2 h [6]: 42 ×10⁻⁶ cm/s |
| COc1ccc(C(=O)Nc2ccccc2C(=O)Nc2ccc(N3CCCN(C)CC3)cc2)cc1 | 539 | – | – | – | – |
| COc1ccc(NC(=O)c2ccccc2NC(=O)c2ccc(N3CCCN(C)CC3)cc2)cc1 | 140 | 1.02 | 0.98 | 5.9 | – |
| COc1ccc(C(=O)Nc2ccc(OC)cc2NC(=O)c2ccc(N3CCCN(C)CC3)cc2)cc1 | 73.4 | 1.35 | 1.38 | 7.5 | – |
| COc1ccc(C(=O)Nc2cc(OC)ccc2NC(=O)c2ccc(N3CCCN(C)CC3)cc2)cc1 | 118 | 1.25 | 1.34 | 7.1 | – |
| COc1ccc(C(=O)Nc2c(NC(=O)c3ccc(N4CCCN(C)CC4)cc3)cccc2OC)cc1 | 213 | – | – | 13 | – |
| COc1ccc(C(=O)Nc2cccc(C(=O)O)c2NC(=O)c2ccc(N3CCCN(C)CC3)cc2)cc1 | 99.2 | 1.05 | 1.08 | 9 | – |
| COc1ccc(C(=O)Nc2cc(O)ccc2NC(=O)c2ccc(N3CCCN(C)CC3)cc2)cc1 | 157 | 1.02 | 1.01 | 4.7 | – |
| COc1ccc(C(=O)Nc2cccc(F)c2NC(=O)c2ccc(N3CCCN(C)CC3)cc2)cc1 | 155 | 1.43 | 1.22 | 4.3 | – |
| COc1ccc(C(=O)Nc2cccc(OCC(=O)O)c2NC(=O)c2ccc(N3CCCN(C)CC3)cc2)cc1 | 123 | 0.99 | 0.98 | 2.8 | – |
| COc1ccc(C(=O)Nc2cccc(OCCO)c2NC(=O)c2ccc(N3CCCN(C)CC3)cc2)cc1 | 106 | 1.36 | 1.31 | 3 | – |
| CSc1ccc(C(=O)Nc2cccc(O)c2NC(=O)c2ccc(N3CCCN(C)CC3)cc2)cc1 | 1440 | – | – | – | – |
| CN1CCCN(c2ccc(C(=O)Nc3c(O)cccc3NC(=O)c3ccc(O)cc3)cc2)CC1 | 6140 | – | – | – | – |
| CN1CCCN(c2ccc(C(=O)Nc3c(O)cccc3NC(=O)c3ccc(F)cc3)cc2)CC1 | 349 | – | – | – | – |
| COc1ccc(C(=O)Nc2cccc(O)c2NC(=O)c2ccc(N3CCCN(C)CC3)cc2)s1 | 86.1 | 2.17 | 1.9 | 3.8 | – |
| COc1ccc(C(=O)Nc2cccc(O)c2NC(=O)c2ccc(N3CCCN(C)CC3)cc2)cc1.O=C(O)/C=C\C(=O)O | – | – | – | – | Cmax [12]: 175 ng/mL; AUC(0-t) at 24 h [13]: 1290 ng·h/mL; Tmax [14]: 2 h |

Continued by falling IC50 (Coagulation factor X [1]), values first:

| IC50 (Coagulation factor X [1]) [nM] | SMILES | fold change (FC) (Mus musculus [2]) | fold change (FC) (Mus musculus [4]) | CD (Plasma [5]) [µM] | other results |
| --- | --- | --- | --- | --- | --- |
| 64.2 | CN1CCCN(c2ccc(C(=O)Nc3c(O)cccc3NC(=O)c3ccc(Cl)cc3)cc2)CC1 | 1.42 | 1.32 | 5.3 | – |
| 62.6 | COc1ccc(C(=O)Nc2cccc(OC)c2NC(=O)c2ccc(N3CCCN(C)CC3)cc2)cc1 | 1.5 | 1.32 | 3.7 | CLint scaled at 0.2 µM [3]: 2200 mL/min/kg; Papp at 2 h [6]: 47.5 ×10⁻⁶ cm/s |
| 59.8 | CN1CCCN(c2ccc(C(=O)Nc3c(O)cccc3NC(=O)c3ccc(Br)cc3)cc2)CC1 | 1.41 | 1.62 | 6.7 | – |
| 54.6 | COc1ccc(C(=O)Nc2cccc(O)c2NC(=O)c2ccc(N3CCCN(C)CC3)cc2)cc1 [DAREXABAN] | 3.49 | 2.09 | 4.1 | CLint scaled at 0.2 µM [3]: 1910 mL/min/kg; Ki (Trypsin): > 100000 nM; Ki (Prothrombin): > 100000 nM; CD (Plasma [10]): 1.2 µM; Ki (Plasma kallikrein): 11000 nM; Ki (Coagulation factor X [11]): 31 nM; Papp at 2 h [6]: 30 ×10⁻⁶ cm/s |
| 50.3 | COc1ccc(C(=O)Nc2ccc(O)cc2NC(=O)c2ccc(N3CCCN(C)CC3)cc2)cc1 | 1.04 | 1 | 1.4 | CLint scaled at 0.2 µM [3]: 1700 mL/min/kg; Papp at 2 h [6]: < 0.3 ×10⁻⁶ cm/s |
| 41.4 | CN1CCCN(c2ccc(C(=O)Nc3c(O)cccc3NC(=O)c3ccc(Br)s3)cc2)CC1 | 1.53 | 1.22 | 7.1 | – |
| 41.3 | CN1CCCN(c2ccc(C(=O)Nc3c(O)cccc3NC(=O)c3ccc(Cl)s3)cc2)CC1 | 1.48 | 1.27 | 5.8 | – |
| 31.1 | COc1ccc(C(=O)Nc2ccc(C(=O)O)cc2NC(=O)c2ccc(N3CCCN(C)CC3)cc2)cc1 | 1 | 1 | 1.7 | – |
| 28.6 | COc1ccc(C(=O)Nc2cccc(O[C@@H]3O[C@H](C(=O)O)[C@@H](O)[C@H](O)[C@H]3O)c2NC(=O)c2ccc(N3CCCN(C)CC3)cc2)cc1 | – | – | 2.5 | CLint scaled at 0.2 µM [3]: 90.6 mL/min/kg; Tmax (Rattus norvegicus [7]): 0.5 h; Cmax (Rattus norvegicus [8]): 9439.5 ng/mL; Ki (Trypsin): > 100000 nM; AUC (Rattus norvegicus [9]): 38539.2 ng·h/mL; Ki (Prothrombin): > 100000 nM; CD (Plasma [10]): 0.95 µM; Ki (Plasma kallikrein): 17000 nM; Ki (Coagulation factor X [11]): 20 nM; Papp at 2 h [6]: < 0.2 ×10⁻⁶ cm/s |
